Reference: ChEMBL document CHEMBL1128453, “Peptidyl alpha-ketoheterocyclic inhibitors of human neutrophil elastase. 3. In vitro and in vivo potency of a series of peptidyl alpha-ketobenzoxazoles” (J Med Chem, 1995)

Tests used:
[1] = Percent reduction in leukocytes following elastase challenge/treatment.; type: functional; parameters: concentration or dose not given beside the values
Summary of the method: (§1)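 Male Syrian hamsters (90–110 g), anaesthetised with brevital sodium (30 mg/kg ip), received intratracheal HNE (400 μg in 0.01 M PBS). Test agent was given intratracheally, either admixed with the enzyme or predosed (shortest interval 6 h). Dose interval is the longest with significant lesion inhibition. At 24 h, wet lung weight/body weight and lavage red/white cells (Coulter) were measured. Results are % reduction scaled between the HNE and saline controls (p = 0.05).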

[2] = Percentage reduction in erythrocytes following elastase challenge/treatment.; type: functional; parameters: concentration or dose not given beside the values; summary of the method: as §1
[3] = target: T1, Neutrophil elastase (Homo sapiens, UniProt P08246); test: Inhibition of human neutrophil elastase-catalyzed hydrolysis of the synthetic substrate MeO-Suc-Ala-Ala-Pro-Val-pNa
T1 sequence (P08246 whole entry): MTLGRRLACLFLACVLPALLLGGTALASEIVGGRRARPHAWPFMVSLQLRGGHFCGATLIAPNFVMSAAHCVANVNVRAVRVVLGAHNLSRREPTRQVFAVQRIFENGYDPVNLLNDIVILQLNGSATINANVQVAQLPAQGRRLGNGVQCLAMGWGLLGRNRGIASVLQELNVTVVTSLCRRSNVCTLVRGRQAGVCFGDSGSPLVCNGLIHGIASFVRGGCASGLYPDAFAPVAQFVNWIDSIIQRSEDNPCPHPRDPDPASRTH

[4] = target: T2, Neutrophil elastase (Homo sapiens) (UniProt P08246); settings: Lung
T2 sequence (whole entry): T1 sequence (P08246 whole entry)

[5] = tested on: Cricetinae gen. sp.; test: Dose interval reported as the longest interval at which significant inhibition of HNE induced uM Dose of HNE used was 400 ug/hamster; type: functional; summary of the method: as §1
[6] = Evaluated for the percent reduction relative to HNE and saline controls of red blood cells; type: functional; summary of the method: as §1
[7] = tested on: Cricetinae gen. sp.; test: Compound is evaluated for wet lung weight (LW) relative to body weight (Bw).Value is statistically significant relative to control (p = 0.05).; type: functional; summary of the method: as §1
[8] = Evaluated for the percent reduction relative to HNE and saline controls of white blood cells; type: functional; summary of the method: as §1
[9] = Evaluated for the percent reduction relative to HNE and saline controls of red blood cells. An asterisk (*) indicates (p = 0.05).; type: functional; summary of the method: as §1

Row | SMILES | Ki [3] | Lw/Bw [4] | Reduction [1] | Reduction [2] | further results
1 | COC(=O)c1ccc2nc(C(=O)[C@@H](NC(=O)[C@@H]3CCCN3C(=O)[C@@H](NC(=O)c3ccc(C(=O)NS(=O)(=O)c4ccc(Cl)cc4)cc3)C(C)C)C(C)C)oc2c1 | – | – | 72% | 76% | –
2 | CC(C)[C@H](NC(=O)[C@@H]1CCCN1C(=O)[C@@H](NC(=O)c1ccc(C(=O)NS(C)(=O)=O)cc1)C(C)C)C(=O)c1nc2ccccc2o1 | 4.6 nM | 87 | 78% | 84% | –
3 | COC(=O)c1ccc2nc(C(=O)[C@@H](NC(=O)[C@@H]3CCCN3C(=O)[C@@H](NC(=O)OCc3ccccc3)C(C)C)C(C)C)oc2c1 | 0.55 nM | – | – | – | –
4 | CC(C)[C@H](NC(=O)[C@@H]1CCCN1C(=O)[C@@H](NC(=O)c1ccc(NC(=O)NS(=O)(=O)c2ccc(Cl)cc2)cc1)C(C)C)C(=O)c1nc2ccccc2o1 | – | – | 82% | 68% | Dose interval [5]: 6 h
5 | CC(C)[C@H](NC(=O)[C@@H]1CCCN1C(=O)[C@@H](NC(=O)c1ccc(C(=O)NS(=O)(=O)c2ccc(Cl)cc2)cc1)C(C)C)C(=O)c1nc2ccccc2o1 | – | – | 84% | 80% | Dose interval [5]: 6 h
6 | CC(C)[C@H](NC(=O)[C@@H]1CCCN1C(=O)[C@@H](NC(=O)c1ccc(S(N)(=O)=O)cc1)C(C)C)C(=O)c1nc2ccccc2o1 | – | – | -42% | -44% | –
7 | COC(=O)c1ccc(C(=O)N[C@H](C(=O)N2CCC[C@H]2C(=O)N[C@H](C(=O)c2nc3ccccc3o2)C(C)C)C(C)C)cc1 | – | – | -5% | – | Reduction [6]: 17%
8 | CC(C)[C@H](NC(=O)[C@@H]1CCCN1C(=O)[C@@H](NC(=O)c1ccc(C(=O)NS(=O)(=O)c2ccc(Cl)cc2)cc1)C(C)C)C(=O)c1nc2cc(CO)ccc2o1 | 0.66 nM | 30 | 39% | 46% | –
9 | CC(C)[C@H](NC(=O)[C@@H]1CCCN1C(=O)[C@@H](NC(=O)c1ccc(C(=O)OC(C)(C)C)cc1)C(C)C)C(=O)c1nc2ccccc2o1 | – | – | – | – | Lw/Bw [7]: 41; Reduction [8]: -14%; Reduction [6]: 29%
10 | CC(C)[C@H](NC(=O)[C@@H]1CCCN1C(=O)[C@@H](NC(=O)c1ccc(C(=O)O)cc1)C(C)C)C(=O)c1nc2ccccc2o1 | – | – | -1% | – | Reduction [9]: 49%
11 | COc1ccc2oc(C(=O)[C@@H](NC(=O)[C@@H]3CCCN3C(=O)[C@@H](NC(=O)OCc3ccccc3)C(C)C)C(C)C)nc2c1 | 1.9 nM | – | – | – | –
12 | COC(=O)c1ccc2oc(C(=O)[C@@H](NC(=O)[C@@H]3CCCN3C(=O)[C@@H](NC(=O)c3ccc(NS(=O)(=O)C(F)(F)F)cc3)C(C)C)C(C)C)nc2c1 | 0.3 nM | 71 | 77% | 82% | –

Now from value to compound, other results behind:

Row | Ki [3] | Lw/Bw [4] | SMILES | Reduction [1] | Reduction [2] | further results
13 | 0.6 nM | 63 | CC(C)[C@H](NC(=O)[C@@H]1CCCN1C(=O)[C@@H](NC(=O)c1ccc(NC(=O)NS(=O)(=O)c2ccccc2)cc1)C(C)C)C(=O)c1nc2ccccc2o1 | 31% | 62% | –
14 | 0.06 nM | 48 | COC(=O)c1ccc2oc(C(=O)[C@@H](NC(=O)[C@@H]3CCCN3C(=O)[C@@H](NC(=O)c3ccc(NC(=O)NS(=O)(=O)c4ccc(Cl)cc4)cc3)C(C)C)C(C)C)nc2c1 | -31% | 13% | –
15 | – | 15 | COC(=O)c1ccc2oc(C(=O)[C@@H](NC(=O)[C@@H]3CCCN3C(=O)[C@@H](NC(=O)c3ccc(S(N)(=O)=O)cc3)C(C)C)C(C)C)nc2c1 | 30% | -32% | –
16 | 1.1 nM | – | CC(C)[C@H](NC(=O)[C@@H]1CCCN1C(=O)[C@@H](NC(=O)OCc1ccccc1)C(C)C)C(=O)c1nc2cc(Cl)ccc2o1 | – | – | –
17 | 4.2 nM | – | CC(C)[C@H](NC(=O)[C@@H]1CCCN1C(=O)[C@@H](NC(=O)OCc1ccccc1)C(C)C)C(=O)c1nc2cc(C(=O)O)ccc2o1 | – | – | –
18 | 2.4 nM | – | CC(C)[C@H](NC(=O)[C@@H]1CCCN1C(=O)[C@@H](NC(=O)OCc1ccccc1)C(C)C)C(=O)c1nc2cc(CO)ccc2o1 | – | – | –
19 | 0.65 nM | 63 | CC(C)[C@H](NC(=O)[C@@H]1CCCN1C(=O)[C@@H](NC(=O)c1ccc(C(=O)NS(=O)(=O)c2ccc(Cl)cc2)cc1)C(C)C)C(=O)c1nc2cc(C(=O)O)ccc2o1 | 66% | 94% | –
20 | 4.4 nM | – | CC(C)[C@H](NC(=O)[C@@H]1CCCN1C(=O)[C@@H](NC(=O)OCc1ccccc1)C(C)C)C(=O)c1nc2cc(CC(=O)O)ccc2o1 | – | – | –
21 | 1.1 nM | – | COC(=O)Cc1ccc2oc(C(=O)[C@@H](NC(=O)[C@@H]3CCCN3C(=O)[C@@H](NC(=O)OCc3ccccc3)C(C)C)C(C)C)nc2c1 | – | – | –
22 | – | 38 | CC(C)[C@H](NC(=O)[C@@H]1CCCN1C(=O)[C@@H](NC(=O)c1ccc(C(=O)NS(=O)(=O)c2ccc(Cl)cc2)cc1)C(C)C)C(=O)c1nc2cc(O)ccc2o1 | 40% | 57% | –
23 | 1.8 nM | – | CC(C)[C@H](NC(=O)[C@@H]1CCCN1C(=O)[C@@H](NC(=O)OCc1ccccc1)C(C)C)C(=O)c1nc2cc(C#N)ccc2o1 | – | – | –
24 | 0.43 nM | – | CC(C)[C@H](NC(=O)[C@@H]1CCCN1C(=O)[C@@H](NC(=O)OCc1ccccc1)C(C)C)C(=O)c1nc2cc(CO[Si](C)(C)C(C)(C)C)ccc2o1 | – | – | –
25 | 0.37 nM | – | COC(=O)c1ccc2oc(C(=O)[C@@H](NC(=O)[C@@H]3CCCN3C(=O)[C@@H](NC(=O)OCc3ccccc3)C(C)C)C(C)C)nc2c1 | – | – | –
26 | 1.5 nM | 68 | CC(C)[C@H](NC(=O)[C@@H]1CCCN1C(=O)[C@@H](NC(=O)c1ccc(C(=O)NS(=O)(=O)C(C)C)cc1)C(C)C)C(=O)c1nc2ccccc2o1 | 70% | 60% | –
27 | 1 nM | – | CC(C)[C@H](NC(=O)[C@@H]1CCCN1C(=O)[C@@H](NC(=O)OCc1ccccc1)C(C)C)C(=O)c1nc2cc(C(=O)ON)ccc2o1 | – | – | –
28 | 0.1 nM | 67 | COC(=O)c1ccc2oc(C(=O)[C@@H](NC(=O)[C@@H]3CCCN3C(=O)[C@@H](NC(=O)c3ccc(C(=O)NS(=O)(=O)c4ccc(Cl)cc4)cc3)C(C)C)C(C)C)nc2c1 | -32% | 71% | –
29 | 0.66 nM | 48 | COc1ccc2oc(C(=O)[C@@H](NC(=O)[C@@H]3CCCN3C(=O)[C@@H](NC(=O)c3ccc(C(=O)NS(=O)(=O)c4ccc(Cl)cc4)cc3)C(C)C)C(C)C)nc2c1 | 24% | 21% | –
30 | 0.5 nM | 29 | CC(C)[C@H](NC(=O)[C@@H]1CCCN1C(=O)[C@@H](NC(=O)c1ccc(C(=O)NS(=O)(=O)c2ccccc2)cc1)C(C)C)C(=O)c1nc2ccccc2o1 | 64% | 58% | Dose interval [5]: 6 h
